Converted amounts (≈) assume the structure as drawn.
Columns and labels:
Assay type in all cases: functional
Pseudomonas aeruginosa [1] = test: Antibacterial activity against Pseudomonas aeruginosa 09-35 after 18 to 24 hrs by twofold serial dilution method
Outline: (§1)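 MIC determined by the standard twofold serial dilution method on agar media, screening against Gram-positive and Gram-negative strains. Levofloxacin and gemifloxacin were run alongside as reference drugs.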

Pseudomonas aeruginosa [2] = test: Antibacterial activity against Pseudomonas aeruginosa 09-34 after 18 to 24 hrs by twofold serial dilution method; outline: as §1
Pseudomonas aeruginosa [3] = test: Antibacterial activity against Pseudomonas aeruginosa ATCC 27853 after 18 to 24 hrs by twofold serial dilution method; outline: as §1
[4] = test system: Staphylococcus epidermidis; test: Antibacterial activity against methicillin-sensitive Staphylococcus epidermidis 09-3 after 18 to 24 hrs by twofold serial dilution method
Outline: (§2)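 Standard twofold serial agar dilution method on agar media for MIC determination. Screened against representative Gram-positive and Gram-negative strains. Levofloxacin and GMFX served as control drugs.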

Pseudomonas aeruginosa [5] = test: Antibacterial activity against Pseudomonas aeruginosa 09-33 after 18 to 24 hrs by twofold serial dilution method; outline: as §1
[6] = test system: Staphylococcus epidermidis; test: Antibacterial activity against methicillin-sensitive Staphylococcus epidermidis 09-6 after 18 to 24 hrs by twofold serial dilution method; outline: as §2
Klebsiella pneumoniae [7] = test: Antibacterial activity against Klebsiella pneumoniae 09-22 after 18 to 24 hrs by twofold serial dilution method; outline: as §1
Staphylococcus aureus [8] = test: Antibacterial activity against methicillin-sensitive Staphylococcus aureus 08-2 after 18 to 24 hrs by twofold serial dilution method; outline: as §2
[9] = test system: Staphylococcus epidermidis; test: Antibacterial activity against methicillin-resistant Staphylococcus epidermidis 09-2 after 18 to 24 hrs by twofold serial dilution method; outline: as §2
Staphylococcus aureus [10] = test: Antibacterial activity against Staphylococcus aureus ATCC […] after 18 to 24 hrs by twofold serial dilution method; outline: as §1
Streptococcus pneumoniae [11] = test: Antibacterial activity against Streptococcus pneumoniae 08-2 after 18 to 24 hrs by twofold serial dilution method; outline: as §1
[12] = test system: Staphylococcus epidermidis; test: Antibacterial activity against methicillin-resistant Staphylococcus epidermidis 09-3 after 18 to 24 hrs by twofold serial dilution method; outline: as §2
Escherichia coli [13] = test: Antibacterial activity against Escherichia coli ATCC 25922 after 18 to 24 hrs by twofold serial dilution method; outline: as §1
Pseudomonas aeruginosa [14] = test: Antibacterial activity against Pseudomonas aeruginosa 09-32 after 18 to 24 hrs by twofold serial dilution method; outline: as §1
Enterococcus faecalis [15] = test: Antibacterial activity against Enterococcus faecalis 08-12 after 18 to 24 hrs by twofold serial dilution method; outline: as §1
Klebsiella pneumoniae [16] = test: Antibacterial activity against Klebsiella pneumoniae 09-23 after 18 to 24 hrs by twofold serial dilution method; outline: as §1
Enterococcus faecium [17] = test: Antibacterial activity against Enterococcus faecium 08-7 after 18 to 24 hrs by twofold serial dilution method; outline: as §1
Staphylococcus aureus [18] = test: Antibacterial activity against methicillin-resistant Staphylococcus aureus 08-1 after 18 to 24 hrs by twofold serial dilution method; outline: as §2
Escherichia coli [19] = test: Antibacterial activity against Escherichia coli 08-22 after 18 to 24 hrs by twofold serial dilution method; outline: as §1
Klebsiella pneumoniae [20] = test: Antibacterial activity against Klebsiella pneumoniae 09-21 after 18 to 24 hrs by twofold serial dilution method; outline: as §1
Enterococcus faecium [21] = test: Antibacterial activity against Enterococcus faecium 08-2 after 18 to 24 hrs by twofold serial dilution method; outline: as §1
Streptococcus pneumoniae [22] = test: Antibacterial activity against Streptococcus pneumoniae 08-4 after 18 to 24 hrs by twofold serial dilution method; outline: as §1
[23] = test system: Staphylococcus epidermidis; test: Antibacterial activity against methicillin-resistant Staphylococcus epidermidis 09-4 after 18 to 24 hrs by twofold serial dilution method; outline: as §2
Enterococcus faecalis [24] = test: Antibacterial activity against Enterococcus faecalis 08-10 after 18 to 24 hrs by twofold serial dilution method; outline: as §1
Escherichia coli [25] = test: Antibacterial activity against Escherichia coli 08-21 after 18 to 24 hrs by twofold serial dilution method; outline: as §1

Compound	MIC (Pseudomonas aeruginosa [1])	MIC (Pseudomonas aeruginosa [2])	MIC (Pseudomonas aeruginosa [3])	MIC [4]	MIC (Pseudomonas aeruginosa [5])	MIC [6]	MIC (Klebsiella pneumoniae [7])	MIC (Staphylococcus aureus [8])	MIC [9]	MIC (Staphylococcus aureus [10])	MIC (Streptococcus pneumoniae [11])	MIC [12]	MIC (Escherichia coli [13])	MIC (Pseudomonas aeruginosa [14])	MIC (Enterococcus faecalis [15])	MIC (Klebsiella pneumoniae [16])	MIC (Enterococcus faecium [17])	MIC (Staphylococcus aureus [18])	MIC (Escherichia coli [19])	MIC (Klebsiella pneumoniae [20])	also measured
CCO/N=C1\CN(c2c(F)cc3c(=O)c(C(=O)O)cn(CC)c3c2F)CC1/C(N)=N\O (stereo not given)	> 128 µg/mL	> 128 µg/mL	> 128 µg/mL	0.125 µg/mL (≈ 0.286 µM)	> 128 µg/mL	0.125 µg/mL (≈ 0.286 µM)	> 128 µg/mL	1 µg/mL (≈ 2.29 µM)	1 µg/mL (≈ 2.29 µM)	1 µg/mL (≈ 2.29 µM)	16 µg/mL (≈ 36.6 µM)	0.25 µg/mL (≈ 0.572 µM)	> 128 µg/mL	> 128 µg/mL	> 128 µg/mL	> 128 µg/mL	> 128 µg/mL	1 µg/mL (≈ 2.29 µM)	16 µg/mL (≈ 36.6 µM)	> 128 µg/mL	MIC (Enterococcus faecium [21]): > 128 µg/mL; MIC (Streptococcus pneumoniae [22]): > 128 µg/mL; MIC [23]: 1 µg/mL (≈ 2.29 µM); MIC (Enterococcus faecalis [24]): > 128 µg/mL; MIC (Escherichia coli [25]): > 128 µg/mL
CCn1cc(C(=O)O)c(=O)c2cc(F)c(N3C/C(=N\OC)C(/C(N)=N\OC)C3)c(F)c21 (stereo not given)	> 128 µg/mL	> 128 µg/mL	128 µg/mL (≈ 293 µM)	0.25 µg/mL (≈ 0.572 µM)	> 128 µg/mL	0.5 µg/mL (≈ 1.14 µM)	1 µg/mL (≈ 2.29 µM)	0.25 µg/mL (≈ 0.572 µM)	2 µg/mL (≈ 4.57 µM)	0.25 µg/mL (≈ 0.572 µM)	1 µg/mL (≈ 2.29 µM)	0.25 µg/mL (≈ 0.572 µM)	128 µg/mL (≈ 293 µM)	> 128 µg/mL	> 128 µg/mL	> 128 µg/mL	> 128 µg/mL	0.25 µg/mL (≈ 0.572 µM)	> 128 µg/mL	> 128 µg/mL	MIC (Enterococcus faecium [21]): > 128 µg/mL; MIC (Streptococcus pneumoniae [22]): 1 µg/mL (≈ 2.29 µM); MIC [23]: 0.25 µg/mL (≈ 0.572 µM); MIC (Enterococcus faecalis [24]): > 128 µg/mL; MIC (Escherichia coli [25]): > 128 µg/mL
CCO/N=C(/N)C1CN(c2c(F)cc3c(=O)c(C(=O)O)cn(CC)c3c2F)C/C1=N\OC (stereo not given)	> 128 µg/mL	> 128 µg/mL	> 128 µg/mL	0.25 µg/mL (≈ 0.554 µM)	> 128 µg/mL	0.25 µg/mL (≈ 0.554 µM)	1 µg/mL (≈ 2.22 µM)	0.25 µg/mL (≈ 0.554 µM)	0.5 µg/mL (≈ 1.11 µM)	0.125 µg/mL (≈ 0.277 µM)	16 µg/mL (≈ 35.4 µM)	0.125 µg/mL (≈ 0.277 µM)	> 128 µg/mL	> 128 µg/mL	> 128 µg/mL	> 128 µg/mL	> 128 µg/mL	0.25 µg/mL (≈ 0.554 µM)	> 128 µg/mL	> 128 µg/mL	MIC (Enterococcus faecium [21]): > 128 µg/mL; MIC (Streptococcus pneumoniae [22]): 0.5 µg/mL (≈ 1.11 µM); MIC [23]: 0.125 µg/mL (≈ 0.277 µM); MIC (Enterococcus faecalis [24]): > 128 µg/mL; MIC (Escherichia coli [25]): > 128 µg/mL
CO/N=C1\CN(c2c(F)cc3c(=O)c(C(=O)O)cn(C4CC4)c3c2F)CC1/C(N)=N\OC (stereo not given)	8 µg/mL (≈ 17.8 µM)	> 128 µg/mL	4 µg/mL (≈ 8.9 µM)	0.125 µg/mL (≈ 0.278 µM)	> 128 µg/mL	0.25 µg/mL (≈ 0.556 µM)	0.25 µg/mL (≈ 0.556 µM)	0.25 µg/mL (≈ 0.556 µM)	0.125 µg/mL (≈ 0.278 µM)	0.125 µg/mL (≈ 0.278 µM)	16 µg/mL (≈ 35.6 µM)	0.25 µg/mL (≈ 0.556 µM)	128 µg/mL (≈ 285 µM)	8 µg/mL (≈ 17.8 µM)	> 128 µg/mL	> 128 µg/mL	64 µg/mL (≈ 142 µM)	0.25 µg/mL (≈ 0.556 µM)	> 128 µg/mL	> 128 µg/mL	MIC (Enterococcus faecium [21]): > 128 µg/mL; MIC (Streptococcus pneumoniae [22]): 4 µg/mL (≈ 8.9 µM); MIC [23]: 0.25 µg/mL (≈ 0.556 µM); MIC (Enterococcus faecalis [24]): > 128 µg/mL; MIC (Escherichia coli [25]): > 128 µg/mL
CCO/N=C1\CN(c2c(F)cc3c(=O)c(C(=O)O)cn(C4CC4)c3c2F)CC1/C(N)=N\OC (stereo not given)	16 µg/mL (≈ 34.5 µM)	> 128 µg/mL	8 µg/mL (≈ 17.3 µM)	0.25 µg/mL (≈ 0.539 µM)	> 128 µg/mL	0.25 µg/mL (≈ 0.539 µM)	0.25 µg/mL (≈ 0.539 µM)	0.125 µg/mL (≈ 0.27 µM)	0.25 µg/mL (≈ 0.539 µM)	0.125 µg/mL (≈ 0.27 µM)	32 µg/mL (≈ 69 µM)	0.125 µg/mL (≈ 0.27 µM)	64 µg/mL (≈ 138 µM)	16 µg/mL (≈ 34.5 µM)	> 128 µg/mL	> 128 µg/mL	0.25 µg/mL (≈ 0.539 µM)	0.25 µg/mL (≈ 0.539 µM)	> 128 µg/mL	> 128 µg/mL	MIC (Enterococcus faecium [21]): > 128 µg/mL; MIC (Streptococcus pneumoniae [22]): 0.25 µg/mL (≈ 0.539 µM); MIC [23]: 0.5 µg/mL (≈ 1.08 µM); MIC (Enterococcus faecalis [24]): 32 µg/mL (≈ 69 µM); MIC (Escherichia coli [25]): > 128 µg/mL
CCO/N=C(/N)C1CN(c2c(F)cc3c(=O)c(C(=O)O)cn(C4CC4)c3c2F)C/C1=N\OC (stereo not given)	> 128 µg/mL	> 128 µg/mL	> 128 µg/mL	0.06 µg/mL (≈ 0.129 µM)	> 128 µg/mL	0.06 µg/mL (≈ 0.129 µM)	2 µg/mL (≈ 4.32 µM)	0.06 µg/mL (≈ 0.129 µM)	0.06 µg/mL (≈ 0.129 µM)	0.06 µg/mL (≈ 0.129 µM)	32 µg/mL (≈ 69 µM)	0.06 µg/mL (≈ 0.129 µM)	> 128 µg/mL	> 128 µg/mL	> 128 µg/mL	> 128 µg/mL	> 128 µg/mL	0.06 µg/mL (≈ 0.129 µM)	> 128 µg/mL	> 128 µg/mL	MIC (Enterococcus faecium [21]): > 128 µg/mL; MIC (Streptococcus pneumoniae [22]): 1 µg/mL (≈ 2.16 µM); MIC [23]: 0.06 µg/mL (≈ 0.129 µM); MIC (Enterococcus faecalis [24]): > 128 µg/mL; MIC (Escherichia coli [25]): > 128 µg/mL
CO/N=C1\CN(c2c(F)cc3c(=O)c(C(=O)O)cn(CCF)c3c2F)CC1/C(N)=N\O (stereo not given)	> 128 µg/mL	> 128 µg/mL	> 128 µg/mL	0.5 µg/mL (≈ 1.13 µM)	> 128 µg/mL	1 µg/mL (≈ 2.27 µM)	> 128 µg/mL	> 128 µg/mL	> 128 µg/mL	1 µg/mL (≈ 2.27 µM)	1 µg/mL (≈ 2.27 µM)	1 µg/mL (≈ 2.27 µM)	> 128 µg/mL	> 128 µg/mL	> 128 µg/mL	> 128 µg/mL	> 128 µg/mL	1 µg/mL (≈ 2.27 µM)	> 128 µg/mL	> 128 µg/mL	MIC (Enterococcus faecium [21]): > 128 µg/mL; MIC (Streptococcus pneumoniae [22]): > 128 µg/mL; MIC [23]: 0.5 µg/mL (≈ 1.13 µM); MIC (Enterococcus faecalis [24]): > 128 µg/mL; MIC (Escherichia coli [25]): > 128 µg/mL
CCO/N=C1\CN(c2c(F)cc3c(=O)c(C(=O)O)cn(CCF)c3c2F)CC1/C(N)=N\O (stereo not given)	16 µg/mL (≈ 35.1 µM)	> 128 µg/mL	8 µg/mL (≈ 17.6 µM)	0.5 µg/mL (≈ 1.1 µM)	> 128 µg/mL	0.5 µg/mL (≈ 1.1 µM)	4 µg/mL (≈ 8.78 µM)	0.5 µg/mL (≈ 1.1 µM)	4 µg/mL (≈ 8.78 µM)	0.5 µg/mL (≈ 1.1 µM)	4 µg/mL (≈ 8.78 µM)	0.5 µg/mL (≈ 1.1 µM)	128 µg/mL (≈ 281 µM)	16 µg/mL (≈ 35.1 µM)	> 128 µg/mL	> 128 µg/mL	> 128 µg/mL	0.5 µg/mL (≈ 1.1 µM)	> 128 µg/mL	> 128 µg/mL	MIC (Enterococcus faecium [21]): > 128 µg/mL; MIC (Streptococcus pneumoniae [22]): 0.5 µg/mL (≈ 1.1 µM); MIC [23]: 0.5 µg/mL (≈ 1.1 µM); MIC (Enterococcus faecalis [24]): 4 µg/mL (≈ 8.78 µM); MIC (Escherichia coli [25]): > 128 µg/mL

Reference: ChEMBL document CHEMBL1287651, “Synthesis and in vitro antibacterial activity of fluoroquinolone derivatives containing 3-(N'-alkoxycarbamimidoyl)-4-(alkoxyimino) pyrrolidines” (2010)
